Positions of bridges follow the written chain, without caps; N, C: chain ends. Residues, ends and D or L forms follow the SMILES beside them. No end group written: not given here.

Broadly, the IC50 is the concentration that gives 50% inhibition. Broadly, the CC50 is the concentration at which the toxic effect on the cells reaches its halfway point. Lower therefore signals harm at low concentration. One may read the EC50 as the concentration at which the effect is half-maximal. As a reminder, the Kd is the free concentration of one partner at which half of the binding sites on the other are occupied at equilibrium, for simple one-to-one binding.

B1: N36 peptide derived from HIV-1 JR-FL gp41 (peptide)
chain: SGIVQQQNNLLRAIEAQQRMLQLTVWGIKQLQARVL
B2: fejerlectin (peptide)
peptide: RLCYMVLPCP
modifications: disulfide 3-9 (inferred)

Data set [1] relates to gp41 6-HB (N36 and C34 peptides). Put plainly: ELISA for inhibiting gp41 6-HB formation. In kind it is biochemical, HIV-1. Conditions: read-out: IC50, gp41 6-HB formation; 2 μM N36, 2 μM C34, 37 °C, ELISA 450 nm; mean ± SD, n = 3. Summed up:
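2 μM N36 was preincubated with the test compound (5–50 μM) at 37 °C for 30 min, then with 2 μM C34 at 37 °C for another 30 min. The mixture went onto plates coated with 2 μg/mL rabbit anti-6-HB IgG. Detection used 1 μg/mL NC-1 mAb, biotin-anti-mouse IgG, streptavidin-HRP and TMB, stopped with 1 M H2SO4, read at A450. Mean ± SD, n = 3.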
On the technique in general: In an ELISA, binding on a coated surface is turned into a signal by an enzyme label.

Data set [2] concerns HIV-1SF162, HIV-1NL4-3, and HIV-1_81A and NL4-3. The experiment in a line: time-of-addition assay, results in words for the viruses together. In kind it is cell-based. To be noted: AZT 45 nM, maraviroc 24 nM, AMD3100 50 nM. Summed up:
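TZM-bl cells (5 × 10^5/mL) were infected with HIV-1NL4-3, HIV-1SF162 or HIV-1 81A/NL4-3 at 100 TCID50 at 37 °C. Test compound (added as 25 μM) or control was introduced at 0, 0.5, 1, 2, 4, 6, 8 or 24 h post-infection. Medium was replaced at 24 h, and supernatant p24 antigen was measured at 48 h. Mean ± SD, n = 3.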

Data set [3] can be described thus: serum stability, HA activity after incubation in human serum. In kind it is in vitro ADME. To be noted: 3 h; method: human serum at 37 °C, read-out HA titer. Summed up: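 Test compound was held in human serum at 37 °C for 0–4 h before HA titration. Mouse erythrocytes were washed in Alsever's solution and used as a 2% (v/v) suspension in PBS pH 7.5. Twofold serial dilutions were made in V-bottom plates, with PBS as negative control. Titer is the reciprocal of the lowest concentration giving HA. Repeated at least three times.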

Another data set concerns TZM-bl cells. Put plainly: cytotoxicity in vitro. In kind it is cell-based. Conditions: MTT, 48 h, 1 to 1000 μM, mean ± SD, n = 3. In outline: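 TZM-bl cells, 2 × 10^4/well in DMEM with 10% FBS and 1% penicillin/streptomycin, were cultured 24 h, then exposed to the test compound (1–1000 μM) for 48 h. MTT (0.5 mg/mL) was applied for 4 h, and formazan was dissolved in DMSO and read at 570 nm. CC50 was computed from the dose series. Mean ± SD, n = 3.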

A further data set has as its system HIV-1SF162. To be noted: 1SF162, 48 h.
The next data set concerns HIV-1NL4-3. To be noted: 1NL4-3, 48 h.
For the next data set, the system named is HIV-1_81A and NL4-3. Conditions: 1 81A and NL4-3, 48 h.
In data set [4] the test system is HIV-1JR-FL pseudotyped virus. To be noted: 72 h.
For data set [5], the system named is HIV-1HXB2 pseudotyped virus. To be noted: 72 h.
A further data set relates to gp41. To be noted: cited from earlier work.
Another data set relates to HIV-1. Conditions: cited from earlier work.
The target of the data set “fejerlectin” is B2. The experiment in a line: SPR. On the technique in general: SPR reads the build-up and loss of mass on a sensor chip optically.
Data set [6] addresses B1. The experiment in a line: ELISA.

For `COc1ccc(S(=O)(=O)O)cc1N=Nc1c(S(=O)(=O)O)cc2cc(Nc3nc(Nc4ccccc4)nc(Nc4cc(C)c(N=Nc5cc(S(=O)(=O)O)cc6cc(S(=O)(=O)O)cc(O)c56)cc4OC)n3)ccc2c1O` [ADS-J1], the IC50 in data set [1] worked out at 1530 ± 480 nM.

On to `c1cc(CN2CCCNCCNCCCNCC2)ccc1CN1CCCNCCNCCCNCC1` [AMD3100], for which the “anti-HIV activity when added 8 h after infection” value (“anti-HIV activity when added 8 h” for short) in [2] is listed as “significantly decreased 8 h after infection”.

Turning to `Cc1cn([C@H]2C[C@H](N=[N+]=[N-])[C@@H](CO)O2)c(=O)[nH]c1=O` [AZT, zidovudine], the “anti-HIV activity when added 8 h” value in data set [2] is listed as “still had high antiviral activity when added 8 h after infection”.

For `CSCC[C@@H]1NC(=O)[C@H](Cc2ccc(O)cc2)NC(=O)[C@@H](NC(=O)[C@H](CC(C)C)NC(=O)[C@@H](N)CCCNC(=N)N)CSSC[C@@H](C(=O)N2CCC[C@H]2C(=O)O)NC(=O)[C@@H]2CCCN2C(=O)[C@H](CC(C)C)NC(=O)[C@H](C(C)C)NC1=O` [fejerlectin, RLCYMVLPCP] (H-RLCYMVLPCP-OH; disulfide 3-9), in data set [3], the “stability of HA activity in human plasma” value is “stable for 3 h in human plasma”. The molecule further registered a 50% cytotoxic concentration (CC50) in the data set on TZM-bl cells of 182490 ± 9350 nM. Moreover, the IC50 was 2170 ± 1030 nM in the data set with HIV-1SF162; 1430 ± 340 nM in the data set on HIV-1NL4-3; 2800 ± 370 nM in the data set with HIV-1_81A and NL4-3. Also, the values for the concentration giving a half-maximal response (EC50) in data set [4] and in data set [5] were 4200 ± 960 nM and 9630 ± 2300 nM, respectively.

As to `O=C(CCc1ccc(O)cc1)c1c(O)cc(O[C@@H]2O[C@H](CO)[C@@H](O)[C@H](O)[C@H]2O)cc1O` [trilobatin], the “HIV-1 entry/fusion inhibition via gp41 NHR” value in the data set with gp41 was “inhibited HIV-1 entry/fusion by binding the gp41 NHR region and blocking the formation of fusion-active 6-HB”.

On to caerin 1.1, for which the “suppression of HIV proliferation” value with HIV-1 is reported as “suppress HIV proliferation by direct inactivation”.

As for maraviroc, in data set [2], the “anti-HIV activity when added 8 h” value is reported as “significantly decreased 8 h after infection”.

As to retrocyclin-1, the “protection of cells from HIV-1 infection” value in the data set with HIV-1 was “protect cells from HIV-1 infection by binding with high affinity to gp120, CD4, and galactosylceramide”.

Take sifuvirtide: the “anti-HIV-1 activity by inhibiting 6-HB formation” value in the data set on gp41 is recorded as “potent anti-HIV-1 activity by inhibiting 6-HB formation”.

Turning to B1, the dissociation constant (Kd) with fejerlectin was found to be 466000 nM.

Turning to B2, 2610 nM corresponded to half-maximal inhibition in [6] (IC50).

The values are drawn from publication PMC7948434 (ACS Omega, 2021).
